Source: ChEMBL document CHEMBL5653614, “Rescue of fragile X syndrome phenotypes in Fmr1 KO mice by the small-molecule PAK inhibitor FRAX486” (Proc Natl Acad Sci U S A, 2013)
Calls of active or inactive are those of the source. The calls are words filed in the database; no cut-off is given here.

Columns and labels:
[1] = system: Mus musculus; experiment: Protective activity in FVB.129P2-Pde6b+ Tyr c-ch/AntJ wild type mouse assessed as decrease in counterclockwise revolutions at 20 mg/kg, sc for 5 days by open field assay; assay type: functional, organism-based; conditions: time 5.0 day
In short: (§1)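 Adult male WT and Fmr1 KO mice dosed s.c. at 20 mg/kg or vehicle for 5 d; tested 4–5.5 h after dosing. Single mouse in a novel open field for 30 min, tracked by infrared sensors in 1-min bins; bar-graph values averaged over minutes 18–30. Mice beyond 2 SD in total distance, or immobile for 5 consecutive minutes, were excluded.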

[2] = system: Mus musculus; experiment: Protective activity in Fmr1 knockout FVB.129P2-Fmr1tm1Cgr/J mouse model of Fragile X syndrome assessed as decrease in time spent in moving at 20 mg/kg, sc for 5 days and measured for 30 mins by open field assay; assay type: functional, organism-based; conditions: time 5.0 day; in short: as §1
[3] = system: Mus musculus; experiment: (§2) Anti-seizure activity against 124dB loud auditory stimulus induced Fmr1 knockout FVB.129P2-Fmr1tm1Cgr/J mouse model of audiogenic seizure assessed as decrease in sound-induced seizure at 20 mg/kg,sc for 8 hrs followed by audiogenic seizure induction by audiogenic seizure assay (Rvb=100%); assay type: functional; design: scale not given: the % may be the effect or the level left
In short: (§3)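 Adult male mice (10–17 wk). Single s.c. dose (0, 10, 20 or 30 mg/kg) in 20% (wt/vol) hydroxypropyl-β-cyclodextrin vehicle; AGS induced 8 h later. Mouse acclimated 2 min in a clear acrylic two-chamber box, then exposed to a 124 dB sound. Scored as percentage of animals showing each sequential phase (wild running, seizure, death by respiratory arrest); χ2 test against vehicle.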

[4] = system: Mus musculus; experiment: Protective activity in FVB.129P2-Pde6b+ Tyr c-ch/AntJ wild type mouse assessed as decrease in distance travelled at 20 mg/kg, sc for 5 days and measured during 18 to 30 mins by open field assay; assay type: functional, organism-based; conditions: time 5.0 day; in short: as §1
[5] = system: Mus musculus; experiment: Protective activity in FVB.129P2-Pde6b+ Tyr c-ch/AntJ wild type mouse assessed as decrease in horizontal movements at 20 mg/kg, sc for 5 days and measured for 30 mins by open field assay; assay type: functional, organism-based; conditions: time 5.0 day; in short: as §1
[6] = system: Mus musculus; experiment: Protective activity in Fmr1 knockout FVB.129P2-Fmr1tm1Cgr/J mouse assessed as decrease in apical dendritic spine density in layer II/III pyramidal neurons segment 9 at 20 mg/kg, sc and measured after 8 hrs by Golgi-Cox technique analysis; assay type: functional, organism-based
In short: (§4)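 Adult male WT and Fmr1 KO FVB mice given 20 mg/kg s.c. or vehicle; brains collected 8 h later and Golgi stained. Apical dendrites of layer II/III pyramidal neurons in temporal cortex, originating 50–100 µm from the soma, were divided into ten 10-µm segments and spines counted. 40–60 neurons from 4–6 mice per group; one-way ANOVA.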

[7] = system: Mus musculus; experiment: Protective activity in Fmr1 knockout FVB.129P2-Fmr1tm1Cgr/J mouse model of Fragile X syndrome assessed as decrease in stereotypy count at 20 mg/kg, sc for 5 days by open field assay; assay type: functional, organism-based; conditions: time 5.0 day; in short: as §1
[8] = system: Mus musculus; experiment: Protective activity in FVB.129P2-Pde6b+ Tyr c-ch/AntJ wild type mouse assessed as decrease in time spent in moving at 20 mg/kg, sc for 5 days and measured for 30 mins by open field assay; assay type: functional, organism-based; conditions: time 5.0 day; in short: as §1
[9] = system: Mus musculus; experiment: (§5) Anti-seizure activity against 124dB loud auditory stimulus induced Fmr1 knockout FVB.129P2-Fmr1tm1Cgr/J mouse model of audiogenic seizure assessed as decrease in sound-induced seizure at 10 mg/kg,sc for 8 hrs followed by audiogenic seizure induction by audiogenic seizure assay (Rvb=100%); assay type: functional; design: scale not given: the % may be the effect or the level left; in short: as §3
[10] = system: Mus musculus; experiment: Protective activity in Fmr1 knockout FVB.129P2-Fmr1tm1Cgr/J mouse assessed as decrease in apical dendritic spine density in layer II/III pyramidal neurons segment 8 at 20 mg/kg, sc and measured after 8 hrs by Golgi-Cox technique analysis; assay type: functional, organism-based; in short: as §4
[11] = system: Mus musculus; experiment: Protective activity in Fmr1 knockout FVB.129P2-Fmr1tm1Cgr/J mouse model of Fragile X syndrome assessed as decrease in horizontal movements at 20 mg/kg, sc for 5 days and measured for 30 mins by open field assay; assay type: functional, organism-based; conditions: time 5.0 day; in short: as §1
[12] = system: Mus musculus; experiment: Protective activity in Fmr1 knockout FVB.129P2-Fmr1tm1Cgr/J mouse model of Fragile X syndrome assessed as balance on accelerating rotarod at 20 mg/kg, sc and measured for 4 to 5.25 hrs by rotarod test; assay type: functional, organism-based; conditions: time 4-5.25 hrs
In short: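 Adult male WT and Fmr1 KO mice tested 4–5.5 h after s.c. 20 mg/kg or vehicle. Latency to fall or jump off the rotating cylinder recorded (max 3 min). Three trials per mouse, 30–40 min apart; per-mouse average latency compared.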

[13] = Tmax in FVB.129P2 mouse plasma at 20 mg/kg,sc by LC-MS/MS analysis; assay type: ADME, organism-based
In short: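 WT FVB.129P2 mice received a single s.c. injection of 20 mg/kg FRAX486 in 20% (wt/vol) hydroxypropyl-β-cyclodextrin. Blood was collected at time points from 15 min to 24 h, n = 2–3 per point. Plasma drug levels were quantified by LC-MS/MS and reported as mean ± SEM.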

[14] = system: Mus musculus; experiment: Protective activity in Fmr1 knockout FVB.129P2-Fmr1tm1Cgr/J mouse assessed as decrease in apical dendritic spine density in layer II/III pyramidal neurons segment 6 at 20 mg/kg, sc and measured after 8 hrs by Golgi-Cox technique analysis; assay type: functional, organism-based; in short: as §4
[15] = system: Mus musculus; experiment: as §5, with “5 days” for “8 hrs”, “induction after 8 hrs post-treatment” for “induction”, “(Rvb=96%)” for “(Rvb=100%)”; assay type: functional; design: scale not given: the % may be the effect or the level left; conditions: time 5 day
In short: (§6)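 Adult male Fmr1 KO mice given 10 or 20 mg/kg s.c. daily for 5 d in 20% hydroxypropyl-β-cyclodextrin vehicle. AGS assay run 8 h after the final injection: 2 min acclimation in an acrylic chamber, then a 124 dB auditory stimulus. Incidence of wild running and seizure recorded; χ2 comparison with vehicle.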

[16] = system: Mus musculus; experiment: as §2, with “5 days” for “8 hrs”, “induction after 8 hrs post-treatment” for “induction”, “(Rvb=96%)” for “(Rvb=100%)”; assay type: functional; design: scale not given: the % may be the effect or the level left; conditions: time 5 day; in short: as §6
[17] = Drug concentration in FVB.129P2 mouse plasma at 20 mg/kg,sc and measured upto 18 hrs by LC-MS/MS analysis; assay type: ADME, organism-based
In short: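 WT FVB.129P2 mice got one s.c. injection of 20 mg/kg (2 mg/mL in 20% hydroxypropyl-β-cyclodextrin). Blood and forebrain were collected at time points from 15 min to 24 h. Forebrain was weighed, snap-frozen and homogenized in 2 volumes of cold PBS. Drug quantified by LC-MS/MS. n = 2–3, mean ± SEM.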

[18] = system: Mus musculus; experiment: Protective activity in Fmr1 knockout FVB.129P2-Fmr1tm1Cgr/J mouse assessed as change in basal dendritic spine density in cortical neuron at 20 mg/kg, sc and measured after 8 hrs by Golgi-Cox technique analysis; assay type: functional, organism-based; conditions: Cortical neurone
[19] = system: Mus musculus; experiment: as §5, with “sound-induced wild running” for “sound-induced seizure”, “for 5 days” for “for 8 hrs”, “induction after 8 hrs post-treatment” for “induction”; assay type: functional; design: scale not given: the % may be the effect or the level left; conditions: time 5 day; in short: as §6

CCn1c(=O)c(-c2ccc(Cl)cc2Cl)cc2cnc(Nc3ccc(N4CCNCC4)c(F)c3)nc21
Activity [1]: Active
Activity [2]: Active
Activity [3]: 25%
Activity [4]: Active
Activity [5]: Active
Activity [6]: inactive
Activity [7]: Active
Activity [8]: Active
Activity [9]: 80%
Activity [10]: inactive
Activity [11]: Active
Activity [12]: inactive
Tmax [13]: 15 min
Activity [14]: inactive
Activity [15]: 50%
Activity [16]: 42%
concentration at 18 h [17]: > 100 ng/mL
Activity [18]: inactive
Activity [19]: 75%
